Laboratory results from paper PMC3580944 (Journal of medicinal chemistry, 2011).
“Also recorded” adds a separate entry of the source. Like-named read-outs stand apart in the source and are kept apart here. Marks after values point to notes of the source that are not given here.

Tests used:
Torpedo nACh receptor [1] = target: T1, Torpedo nACh receptor (Tetronarce californica, UniProt P02710+P02712+P02714+P02718); assay: Inhibition of ACh-elicited currents of Torpedo nACh receptors in Xenopus oocytes; format: cell-based; conditions: 10 μM ACh (~EC20)
In short: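 Two-electrode voltage clamp at room temperature on Xenopus oocytes. Oocytes were injected with ~25 ng Torpedo subunit cRNA at 2α:1β:1γ:1δ, clamped at −50 mV and perfused with ND96 (pH 7.5) at ~2 mL/min. 10 μM ACh was applied, then ACh plus rising test compound (10 mM DMSO stock diluted in ND96). Applications lasted 15–20 s with ~3 min washes. Currents were normalized to ACh alone and fit to a logistic equation; 3 oocytes.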

[2] = target: α1β3γ2 GABAA receptors (agonist site) (Homo sapiens, UniProt P14867+P18507+P28472); assay: Modulation of [3H]muscimol binding to GABAA receptor membranes from HEK293 cells
GABAA receptor = conditions: cited from earlier work
Xenopus laevis tadpoles [3] = conditions: read-out: General Anesthesia LoRR EC50, cited from earlier work
[4] = pure propofol in water; cited from earlier work
[5] = target: α1β3γ2 GABAA receptors (benzodiazepine site) (Homo sapiens, UniProt P14867+P18507+P28472); format: binding; conditions: for Enhancement of specific [3H]flunitrazepam binding: maximal effect; for effect on [3H]flunitrazepam binding above 40 μM: above 40 μM up to 400 μM
[6] = target: human α1β2γ2L GABAA receptor (Homo sapiens, UniProt P14867+P18507+P47870); assay: Two electrode voltage clamp of GABAA receptor currents in Xenopus oocytes; format: cell-based; conditions: for Imax of GABA current enhancement / nH of GABA current enhancement: 3 μM GABA (~EC5); for nH of GABA concentration response curve in the presence of drug: 6 μM 6; for nH of GABA concentration response curve in the presence of drug / Shift in GABA dose response curve to the left: 4.4 μM propofol; for Shift in GABA dose response curve to the left: twice the tadpole anesthesia EC50: 6 μM 6
Torpedo nACh receptor [7] = target: T1, Torpedo nACh receptor; assay: Photoincorporation of [3H]6 into nACh receptor-rich Torpedo membranes; format: binding; conditions: for effect on nACh receptor subunit photolabeling by [3H]6: absence of agonist (resting state), 100 μM drug
In short: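 Electric-organ membranes were held at 2 mg protein/mL in Torpedo saline (pH 7.0) with 1 mM oxidized glutathione. Aliquots (160 pmol ACh sites) were equilibrated 30 min with 1.7 μM tritiated test compound (12 Ci/mmol), alone or with 100 μM tetracaine, 100 μM phencyclidine, 300 μM parent anesthetic and/or 1 mM carbamylcholine. Samples were UV-irradiated (365 nm) on ice for 30 min, then run on SDS-PAGE. Read-outs were fluorography (2 weeks) and scintillation counting of excised subunit bands.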

Xenopus laevis tadpoles [8] = assay: General anesthetic potency, loss of righting reflexes; format: in vivo; conditions: recovery in fresh solution overnight
[9] = Stability in aqueous buffer at 4°C; format: physicochemical; conditions: 0.01M Tris/HCl pH 7.4, concentration close to saturation
In short: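 Excess test compound was stirred 24 h in 0.01 M Tris/HCl, pH 7.4, and centrifuged at 10,000g to give a near-saturated solution. This was stored at 4°C and monitored over time by reverse-phase HPLC (acetonitrile elution).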

[10] = Octanol/water partition coefficient by HPLC; format: physicochemical; conditions: estimated by HPLC of both phases
[11] = added to carbamylcholine-treated samples

T1 sequence (P02710 25-461): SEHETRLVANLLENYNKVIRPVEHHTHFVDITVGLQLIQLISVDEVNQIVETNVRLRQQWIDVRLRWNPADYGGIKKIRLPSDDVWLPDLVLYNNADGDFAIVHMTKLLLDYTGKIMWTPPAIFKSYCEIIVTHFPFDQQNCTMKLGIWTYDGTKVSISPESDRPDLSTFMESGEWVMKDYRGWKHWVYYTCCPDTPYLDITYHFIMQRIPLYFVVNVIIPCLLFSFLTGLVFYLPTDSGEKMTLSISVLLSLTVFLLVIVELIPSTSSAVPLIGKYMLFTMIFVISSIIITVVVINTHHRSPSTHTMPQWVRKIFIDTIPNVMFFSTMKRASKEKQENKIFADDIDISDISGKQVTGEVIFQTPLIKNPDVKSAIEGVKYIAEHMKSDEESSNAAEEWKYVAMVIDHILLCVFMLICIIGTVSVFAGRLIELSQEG
T1 sequence (P02712 25-493): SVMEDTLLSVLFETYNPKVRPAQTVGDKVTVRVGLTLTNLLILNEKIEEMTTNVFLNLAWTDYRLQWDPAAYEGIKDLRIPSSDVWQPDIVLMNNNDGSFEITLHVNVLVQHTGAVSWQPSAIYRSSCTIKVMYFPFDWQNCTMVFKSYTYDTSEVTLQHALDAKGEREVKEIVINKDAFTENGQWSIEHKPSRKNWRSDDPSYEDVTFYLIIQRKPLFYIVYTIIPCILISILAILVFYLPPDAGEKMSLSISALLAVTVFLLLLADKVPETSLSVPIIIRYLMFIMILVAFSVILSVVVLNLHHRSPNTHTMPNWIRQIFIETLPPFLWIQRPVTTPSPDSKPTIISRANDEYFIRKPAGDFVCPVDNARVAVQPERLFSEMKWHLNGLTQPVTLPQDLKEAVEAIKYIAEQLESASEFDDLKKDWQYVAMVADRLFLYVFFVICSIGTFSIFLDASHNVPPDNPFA
T1 sequence (P02714 18-506): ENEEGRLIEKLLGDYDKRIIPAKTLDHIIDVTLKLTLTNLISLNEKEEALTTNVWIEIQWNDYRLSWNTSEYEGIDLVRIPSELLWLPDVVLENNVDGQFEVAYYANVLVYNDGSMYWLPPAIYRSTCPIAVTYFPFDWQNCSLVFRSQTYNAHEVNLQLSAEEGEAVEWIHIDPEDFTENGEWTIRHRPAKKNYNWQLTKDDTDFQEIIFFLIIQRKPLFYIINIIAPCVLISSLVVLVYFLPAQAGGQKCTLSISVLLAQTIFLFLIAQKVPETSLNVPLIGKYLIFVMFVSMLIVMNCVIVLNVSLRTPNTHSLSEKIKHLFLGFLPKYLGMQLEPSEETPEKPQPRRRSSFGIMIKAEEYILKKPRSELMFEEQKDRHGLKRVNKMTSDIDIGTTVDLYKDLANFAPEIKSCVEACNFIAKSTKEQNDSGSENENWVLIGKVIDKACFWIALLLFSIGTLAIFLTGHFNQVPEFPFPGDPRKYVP
T1 sequence (P02718 22-522): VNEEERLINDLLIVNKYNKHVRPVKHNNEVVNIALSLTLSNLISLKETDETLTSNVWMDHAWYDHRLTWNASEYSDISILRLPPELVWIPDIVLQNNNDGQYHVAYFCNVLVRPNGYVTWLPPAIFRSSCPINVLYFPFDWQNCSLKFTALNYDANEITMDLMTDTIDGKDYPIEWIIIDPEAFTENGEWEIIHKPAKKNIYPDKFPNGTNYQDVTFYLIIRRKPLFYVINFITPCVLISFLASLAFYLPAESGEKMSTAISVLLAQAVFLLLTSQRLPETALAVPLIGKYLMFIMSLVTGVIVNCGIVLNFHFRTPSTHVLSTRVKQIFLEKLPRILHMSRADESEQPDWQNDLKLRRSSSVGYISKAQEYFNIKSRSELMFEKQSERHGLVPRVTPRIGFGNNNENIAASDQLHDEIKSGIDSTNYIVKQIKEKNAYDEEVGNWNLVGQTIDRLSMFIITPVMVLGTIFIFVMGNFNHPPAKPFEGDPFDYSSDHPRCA
human α1β2γ2L GABAA receptor, sequence (P14867 28-456): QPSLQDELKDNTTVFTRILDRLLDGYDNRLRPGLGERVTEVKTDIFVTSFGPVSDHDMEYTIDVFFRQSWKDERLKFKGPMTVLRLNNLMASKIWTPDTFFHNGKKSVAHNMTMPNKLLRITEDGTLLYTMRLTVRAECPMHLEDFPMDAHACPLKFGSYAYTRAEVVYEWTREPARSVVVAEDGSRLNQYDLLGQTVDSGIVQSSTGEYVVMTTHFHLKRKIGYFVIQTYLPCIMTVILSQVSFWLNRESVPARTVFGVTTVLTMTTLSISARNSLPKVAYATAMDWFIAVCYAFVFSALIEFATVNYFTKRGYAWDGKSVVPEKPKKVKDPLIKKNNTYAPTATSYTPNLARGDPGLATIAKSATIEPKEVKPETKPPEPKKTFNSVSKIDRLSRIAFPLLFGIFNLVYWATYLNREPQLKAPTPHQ
human α1β2γ2L GABAA receptor, sequence (P47870 25-512 limits assumed): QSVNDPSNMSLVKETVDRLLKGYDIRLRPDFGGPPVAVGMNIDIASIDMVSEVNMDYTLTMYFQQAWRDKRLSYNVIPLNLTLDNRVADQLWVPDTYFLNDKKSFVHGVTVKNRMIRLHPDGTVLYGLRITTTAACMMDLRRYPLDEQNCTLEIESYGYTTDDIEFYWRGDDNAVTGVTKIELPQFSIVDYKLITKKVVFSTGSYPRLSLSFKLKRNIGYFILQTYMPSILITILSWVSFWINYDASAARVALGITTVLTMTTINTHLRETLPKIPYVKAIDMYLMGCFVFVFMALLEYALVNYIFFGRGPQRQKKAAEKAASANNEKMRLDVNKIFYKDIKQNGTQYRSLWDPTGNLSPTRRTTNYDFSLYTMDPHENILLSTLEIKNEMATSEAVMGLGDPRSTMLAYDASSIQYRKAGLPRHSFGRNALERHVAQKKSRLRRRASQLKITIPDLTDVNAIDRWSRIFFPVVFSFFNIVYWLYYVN
human α1β2γ2L GABAA receptor, sequence (P18507 40-475): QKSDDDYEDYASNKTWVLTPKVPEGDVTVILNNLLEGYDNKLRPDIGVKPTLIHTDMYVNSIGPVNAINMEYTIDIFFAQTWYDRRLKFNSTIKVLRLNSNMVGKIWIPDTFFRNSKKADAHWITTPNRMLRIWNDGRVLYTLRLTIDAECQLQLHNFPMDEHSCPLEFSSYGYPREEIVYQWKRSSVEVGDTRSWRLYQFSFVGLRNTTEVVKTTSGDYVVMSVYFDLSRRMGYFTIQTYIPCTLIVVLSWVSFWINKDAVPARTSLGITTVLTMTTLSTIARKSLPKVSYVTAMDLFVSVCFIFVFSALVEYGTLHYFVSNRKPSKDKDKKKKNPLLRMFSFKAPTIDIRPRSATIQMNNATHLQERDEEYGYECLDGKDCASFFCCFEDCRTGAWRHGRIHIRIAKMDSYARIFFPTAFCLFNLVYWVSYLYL
α1β3γ2 GABAA receptors (agonist site), sequence (P14867 28-456): as the sequence (P14867 28-456) above
α1β3γ2 GABAA receptors (agonist site), sequence (P28472 26-473): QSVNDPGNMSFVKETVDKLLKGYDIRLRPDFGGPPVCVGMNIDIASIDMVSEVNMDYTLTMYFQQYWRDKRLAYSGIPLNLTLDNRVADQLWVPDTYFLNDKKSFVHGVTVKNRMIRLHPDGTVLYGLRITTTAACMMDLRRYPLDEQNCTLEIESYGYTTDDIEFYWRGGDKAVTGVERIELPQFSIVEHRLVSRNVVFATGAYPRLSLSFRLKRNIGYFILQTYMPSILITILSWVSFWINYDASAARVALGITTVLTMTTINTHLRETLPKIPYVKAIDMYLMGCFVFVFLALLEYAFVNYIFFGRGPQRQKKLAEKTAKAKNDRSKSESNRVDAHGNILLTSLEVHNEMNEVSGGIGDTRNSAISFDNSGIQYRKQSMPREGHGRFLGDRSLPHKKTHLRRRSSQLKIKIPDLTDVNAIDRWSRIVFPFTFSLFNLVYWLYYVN
α1β3γ2 GABAA receptors (agonist site), sequence (P18507 40-475): as the sequence (P18507 40-475) above
α1β3γ2 GABAA receptors (benzodiazepine site), sequence (P14867 28-456): as the sequence (P14867 28-456) above
α1β3γ2 GABAA receptors (benzodiazepine site), sequence (P28472 26-473): as the sequence (P28472 26-473) above
α1β3γ2 GABAA receptors (benzodiazepine site), sequence (P18507 40-475): as the sequence (P18507 40-475) above

With `CC(C)c1cccc(C(C)C)c1O` [propofol, 2,6-diisopropylphenol] the “nH of ACh current inhibition” value (Torpedo nACh receptor [1]) was 0.8 ± 0.1, the “Enhancement of [3H]muscimol binding” value ([2]; 3 nM [3H]muscimol) was 2.4x ^a and the “effect on [3H]muscimol binding above 30 μM” value ([2]; above 30 μM) was “caused a sharp decrease in binding”. The “Direct activation, currents as % of the maximal GABA response” value (GABAA receptor; propofol alone) was 30 – 70%, the Direct activation (GABAA receptor; ref Krasowski et al, 2001 [2]) was 67% and the EC50 (Xenopus laevis tadpoles [3]; ref Hall et al, 2010 [13]) was 2800 nM. For the same molecule, the EC50 (Xenopus laevis tadpoles [3]; ref Krasowski et al, 2001 [2]) was 1900 nM, the “saturated concentration in water” value [4] was 1 ± 0.02 mM and the “Enhancement of [3H]flunitrazepam binding” value ([5]; 1.5 nM [3H]flunitrazepam) was 2x ^a. The “Enhancement of specific [3H]flunitrazepam binding” value ([5]; 1.5 nM [3H]flunitrazepam) was ~ 200%, the “effect on [3H]flunitrazepam binding above 40 μM” value [5] was “caused a rapid decrease in binding” and the “Imax of GABA current enhancement” value [6] was 16 ± 3%. For the same molecule, the “nH of GABA current enhancement” value [6] was 1.7 ± 1.2, the “nH of GABA concentration response curve in the presence of drug” value [6] was 1.1 ± 0.3 and the “Direct activation, current as % of maximal GABA response” value ([6]; absence of GABA) was 30–50%. For the same molecule, the “Shift in GABA dose response curve to the left” value [6] was 11 ^a fold and the “additional increase of [3H]6 photoincorporation” value (Torpedo nACh receptor [7]; [11]) was ~ 20%.
In the case of `c1ccc(C2(N3CCCCC3)CCCCC2)cc1` [phencyclidine], the “effect on nACh receptor subunit photolabeling by [3H]6” value (Torpedo nACh receptor [7]) is reported as “little effect” and the “additional decrease of [3H]6 photoincorporation” value (Torpedo nACh receptor [7]; [11]) is reported as ~ 20%.
For `CCCCNc1ccc(C(=O)OCCN(C)C)cc1` [tetracaine], the “effect on nACh receptor subunit photolabeling by [3H]6” value (Torpedo nACh receptor [7]) was “little effect; also recorded: no effect”.
For `CC(C)c1cc(CCCC2(C)N=N2)cc(C(C)C)c1O` [[^3H]6, ^3H-2,6-Diisopropyl-4-[3-(3-methyl-3H-diazirin-3-yl)-propyl]-phenol], the “carbamylcholine-enhanced 3H photoincorporation in nACh receptor α-subunit” value (Torpedo nACh receptor [7]; 1.7 μM [3H]6) was 3000 cpm and the “fraction of nACh receptor α-subunits photolabeled” value (Torpedo nACh receptor [7]; 1.7 μM [3H]6, carbamylcholine-enhanced) was 0.2%.
For `CC(C)c1ccc(C2(C(F)(F)F)N=N2)cc1O` [m-TFD-propofol, 2-isopropyl-5-[3-(trifluoromethyl)-3H-diazirin-3-yl]phenol], the Direct activation (GABAA receptor; m-TFD-propofol at 30 μM, ref Hall et al, 2010 [13]) is listed as “no direct agonist activity” and the EC50 (Xenopus laevis tadpoles [3]; ref Hall et al, 2010 [13]) is listed as 3100 nM.
With `CC(C)c1cc(CCCC2(C)N=N2)cc(C(C)C)c1O` [Compound 6, 2,6-Diisopropyl-4-[3-(3-methyl-3H-diazirin-3-yl)-propyl]-phenol] the “nH of ACh current inhibition” value (Torpedo nACh receptor [1]) was 0.9 ± 0.2, the reversibility of anesthesia (Xenopus laevis tadpoles [8]) was “reversible” and the EC50 [2] was about 500 nM. For the same molecule, the “time stable in buffer” value [9] was “at least 2.5 days”, the EC50 [5] was about 500 nM and the “Enhancement of specific [3H]flunitrazepam binding” value ([5]; 1.5 nM [3H]flunitrazepam) was ~ 150%. For the same molecule, the “effect on [3H]flunitrazepam binding above 40 μM” value [5] was “caused no further change”, the “Imax of GABA current enhancement” value [6] was 22 ± 6% and the “nH of GABA current enhancement” value [6] was 1.4 ± 1.3. The “nH of GABA concentration response curve in the presence of drug” value [6] was 0.9 ± 0.2, the “Shift in GABA dose response curve to the left” value [6] was 9 ^a fold and the octanol/water partition coefficient [10] was 15,600 ± 1200.
